# Data as given in ChEMBL document CHEMBL2057132, “Structure-activity relationship of 2,2-dimethyl-2H-chromene based arylsulfonamide analogs of 3,4-dimethoxy-N-[(2,2-dimethyl-2H-chromen-6-yl)methyl]-N-phenylbenzenesulfonamide, a novel small molecule hypoxia inducible factor-1 (HIF-1) pathway inhibitor and anti-cancer agent” (Bioorg Med Chem, 2012).
# Activity calls are given as the source filed them. The rule behind the calls is not given here.
# Assays:
# [1] = biological target: T1, Hypoxia inducible factors; HIF-1-alpha, HIF-2-alpha (Homo sapiens, UniProt Q16665+Q99814); experiment: Inhibition of HIF1 transcriptional activity in human LN229 cells expressing VEGF-HRE-V6R and coexpressing luciferase, lac Z gene incubated for 1 hr in normoxia condition followed by 24 hrs in hypoxia condition by reporter gene assay; format: cell-based
# In short: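 LN229 glioblastoma cells stably carrying a 6×VEGF-HRE bidirectional luciferase/lacZ reporter, 3 × 10^4 per well, grown 24 h normoxic in DMEM/10% FBS. Compound (serial dilutions in medium, 1% DMSO) added, 1 h normoxia, then 24 h at 1% O2, 37 °C. Lysate luciferase read by luminometer, as percent of untreated hypoxic cells. Triplicates, two independent experiments.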
# [2] = biological target: T1, Hypoxia inducible factors; HIF-1-alpha, HIF-2-alpha; experiment: Inhibition of HIF1 transcriptional activity in human LN229 cells expressing VEGF-HRE-V6R and coexpressing lac Z gene at 10 uM incubated for 1 hr in normoxia condition followed by 24 hrs in hypoxia condition by luciferase reporter gene assay relative to control; values are per cent of control
# [3] = Downregulation of HIF1alpha protein level in human LN229 cells expressing VEGF-HRE-V6R at 10 uM incubated for 1 hr in normoxia condition followed by 24 hrs in hypoxia condition by Western blot analysis relative to control; format: functional, cell-based; conditions: LN-229
# In short: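 LN229-V6R cells (2 × 10^5 per 35 mm dish) grown 24 h under normoxia. Compounds given at 10 μM in medium with 1% DMSO, 1 h normoxia, then 24 h hypoxia (1% O2) at 37 °C. SDS lysis, 12.5% gel, nitrocellulose, anti-HIF-1α and β-actin blots, ECL. Densitometry as percent of untreated hypoxic control, normalized to β-actin.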
# [4] = Aqueous solubility of the compound at pH 7.4; format: physicochemical
Structure (SMILES),IC50 [1] [µM],inhibition [1],residual activity [2] [%],Activity [3],solubility [4] [µg/mL]
COc1ccc(S(=O)(=O)N(Cc2ccc3c(c2)C=CC(C)(C)O3)C(C)C)cc1OC,1.5,Dose-dependent effect,< 5,30%,–
CC1(C)C=Cc2cc(CN(c3ccccc3)S(=O)(=O)c3ccccc3)ccc2O1,2.7,Dose-dependent effect,–,–,–
CC(C)N(Cc1ccc2c(c1)C=CC(C)(C)O2)S(=O)(=O)c1ccccc1,2.2,Dose-dependent effect,–,–,–
CC1(C)C=Cc2cc(CN(c3ccc(F)cc3)S(=O)(=O)c3cc(Cl)ccc3Cl)ccc2O1,8,Dose-dependent effect,–,–,–
CC(C)N(Cc1ccc2c(c1)C=CC(C)(C)O2)S(=O)(=O)c1cc(Cl)ccc1Cl,16.8,Dose-dependent effect,–,–,–
CC(C)N(Cc1ccc2c(c1)C=CC(C)(C)O2)S(=O)(=O)c1ccc(F)cc1,3.8,Dose-dependent effect,–,inactive,–
CC1(C)C=Cc2cc(CN(c3ccccc3)S(=O)(=O)c3cc(Cl)ccc3Cl)ccc2O1,3.3,Dose-dependent effect,–,–,–
COc1ccc(S(=O)(=O)N(Cc2ccc3c(c2)C=CC(C)(C)O3)c2ccccc2)cc1OC,1.6,Dose-dependent effect,< 5,inactive,< 15
CC1(C)C=Cc2cc(CN(c3ccccc3)S(=O)(=O)c3ccc([N+](=O)[O-])cc3)ccc2O1,4.2,Dose-dependent effect,–,–,–
CC(C)N(Cc1ccc2c(c1)C=CC(C)(C)O2)S(=O)(=O)c1ccc([N+](=O)[O-])cc1,3,Dose-dependent effect,–,–,–

# The next lines start with results.
IC50 [1] [µM],inhibition [1],residual activity [2] [%],Structure (SMILES),Activity [3],solubility [4] [µg/mL]
7.2,Dose-dependent effect,–,CC1(C)C=Cc2cc(CN(c3ccc(F)cc3)S(=O)(=O)c3ccccc3)ccc2O1,–,–
4.8,Dose-dependent effect,–,CC1(C)C=Cc2cc(CN(c3ccc(F)cc3)S(=O)(=O)c3ccc([N+](=O)[O-])cc3)ccc2O1,–,–
3.2,Dose-dependent effect,< 5,COc1ccc(S(=O)(=O)N(Cc2ccc3c(c2)C=CC(C)(C)O3)c2ccc(F)cc2)cc1OC,inactive,–
4.8,Dose-dependent effect,–,CC1(C)C=Cc2cc(CN(c3ccccc3)S(=O)(=O)c3ccc(F)cc3)ccc2O1,–,–
6.6,Dose-dependent effect,–,CC1(C)C=Cc2cc(CN(c3ccc(F)cc3)S(=O)(=O)c3ccc(F)cc3)ccc2O1,–,–
